Where two headings read alike, the source gives them in different places. Each block holds one compound with its values, some of them ahead of it.
What was measured:
[1] = tested on: Pseudomonas aeruginosa; test: MIC / bacterial growth, broth microdilution; type: cell-based; conditions: standard antibiotic
Summary of the method: (§1)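 Ampicillin (10 to 0.078125 mg/mL) as reference in Mueller–Hinton broth microdilution. Wells inoculated with fresh overnight suspension adjusted to OD600 0.6; uninoculated and drug-free growth controls included. Incubated 18 h at 37 °C, aerobic, shaking at 150 rpm. Growth checked visually and spectrophotometrically. MIC taken as lowest concentration preventing visible growth. Triplicate.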

[2] = tested on: Enterococcus faecalis; test: MIC / bacterial growth, broth microdilution; type: cell-based; conditions: standard antibiotic
Summary of the method: as §1

[3] = tested on: Staphylococcus aureus; test: MIC / bacterial growth, broth microdilution; type: cell-based; conditions: standard antibiotic
Summary of the method: as §1

[4] = Ferric reducing antioxidant power
[5] = DPPH free radical scavenging assay
[6] = ref 27 (Djouahri et al., 2015); cited from earlier work
[7] = ABTS assay
[8] = biological target: Porcine pancreatic elastase (Sus scrofa, UniProt P00772); test: Anti-elastase activity; type: biochemical
Summary of the method: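 Porcine pancreatic elastase stock at 3.33 mg/mL in sterile water. Test sample (3–0.046 mg/mL), Tris–HCl buffer (pH 8) and enzyme pre-incubated 15 min. N-succinyl-Ala-Ala-Ala-p-nitroanilide substrate (1.6 mM solution) added, then 20 min at 37 °C. A400 read immediately. Inhibition % from blank-corrected sample versus buffer+enzyme absorbance. EGCG positive control. Run in triplicate, mean ± SD.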

Porcine pancreatic elastase, sequence (P00772 27-266): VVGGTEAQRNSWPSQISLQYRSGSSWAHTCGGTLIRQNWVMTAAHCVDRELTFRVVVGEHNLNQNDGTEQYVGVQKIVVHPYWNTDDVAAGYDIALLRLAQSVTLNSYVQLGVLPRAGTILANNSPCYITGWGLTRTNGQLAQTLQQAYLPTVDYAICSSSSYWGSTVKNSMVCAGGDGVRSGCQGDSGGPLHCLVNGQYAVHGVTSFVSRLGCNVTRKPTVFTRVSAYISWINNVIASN

Structure (SMILES): CC1(C)S[C@@H]2[C@H](NC(=O)[C@H](N)c3ccccc3)C(=O)N2[C@H]1C(=O)O [ampicillin]
Concentration that completely inhibited the bacterial growth [1]: 0.3125 mg/mL
Concentration that completely inhibited the bacterial growth [2]: 0.3125 mg/mL
Concentration that completely inhibited the bacterial growth [3]: 0.3125 mg/mL

DPPH IC50 [5]: 5.36 ± 0.25 µg/mL
Structure (SMILES): O=c1c(O)c(-c2ccc(O)c(O)c2)oc2cc(O)cc(O)c12 [Quercetin]
FRAP [4]: 16.60 ± 0.64 mM of FeSO4/g Extract

Structure (SMILES): COc1ccc(O)c(C(C)(C)C)c1 [BHA]
DPPH IC50 [6]: 24.73 ± 0.11 µg/mL

ABTS IC50 [7]: 21.7 ± 0.29 µg/mL
Structure (SMILES): O=C1O[C@H]([C@@H](O)CO)C(O)=C1O [Ascorbic acid]

Elastase IC50 [8]: 92.00 ± 3.1 µg/mL
Structure (SMILES): O=C(O[C@@H]1Cc2c(O)cc(O)cc2O[C@@H]1c1cc(O)c(O)c(O)c1)c1cc(O)c(O)c(O)c1 [EGCG, epigallocatechin gallate]

Structure (SMILES): Cc1cc(C(C)(C)C)c(O)c(C(C)(C)C)c1 [BHT]
DPPH IC50 [6]: 33.89 ± 0.16 µg/mL

Reference: PMC10839871 (Heliyon, 2024)
